SUMO1-SIM PPI: alters human SUMO1 binding to SIM partners; P63165; SUMO1 binding to a labelled peptide, TR-FRET, 1 h; inhibition, % at 20 µM; 0.33% of 360,000 active; in the data active means inhibition above about 37%
Target sequence (P63165 whole entry, looked up): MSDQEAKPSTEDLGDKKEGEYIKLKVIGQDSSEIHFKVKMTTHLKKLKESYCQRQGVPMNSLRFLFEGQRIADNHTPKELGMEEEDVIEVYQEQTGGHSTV
STEP inh: blocks human striatal-enriched tyrosine phosphatase; recombinant STEP, OMFP fluorogenic substrate, fluorescence; inhibition, % at 20 µM; 0.25% of 360,000 active; AID 588621;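 active means inhibition at 20 µM, scaled per plate between control wells, above about 37%, limit read from the data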;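 further: 0% = DMSO with enzyme and substrate and 100% = substrate only without enzyme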
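System: isolated STEP enzyme; schedule: 20 min enzyme reaction at room temperature, protected from light; medium: Bis-Tris buffer pH 6.0, 2.5 mM DTT, 0.005% Tween 20; signal: fluorescence, 480/540 nm; dosing: single compound dose of 20 µM, 1% DMSO final; also added: OMFP substrate, 25 µM final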
DNMT1 block: DNMT1 (human) enzyme inhibition; P26358; DNMT1 molecular beacon, Hinp1I cleavage, fluorescence; inhibition (reported as % activation of signal), % at 10 µM; 0.83% of 360,000 active; in the data active means inhibition above about 50%
NadD block: inhibitors of Staphylococcus aureus NadD; purified NadD enzyme, colorimetric absorbance read-out; inhibition, % at 20 µM; 0.78% of 360,000 active; in the data active means inhibition above about 26%
LMPTP inh: LMPTP (human) inhibition | inhibition, % at 20 µM | P24666 | recombinant LMPTP-A, OMFP fluorogenic substrate, fluorescence intensity | 0.22% of 360,000 active;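 active means compounds that cut the enzyme signal by at least half of the control window in the single-dose screen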;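 further: plate controls were DMSO wells with enzyme plus substrate for no effect and substrate without enzyme for full effect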
Target sequence (P24666 whole entry, looked up): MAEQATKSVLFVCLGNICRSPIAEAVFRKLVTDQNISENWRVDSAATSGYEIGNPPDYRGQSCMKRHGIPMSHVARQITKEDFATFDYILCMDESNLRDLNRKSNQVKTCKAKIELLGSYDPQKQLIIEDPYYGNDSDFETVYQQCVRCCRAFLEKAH
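Buffer or medium: Bis-Tris pH 6.0, DTT, detergent; Assay system: LMPTP-A enzyme; Quantity: 0.625 nM enzyme; Detection: endpoint fluorescence intensity; Times: 50 min dark incubation at room temperature; Controls: substrate-only low control, DMSO enzyme-plus-substrate high control; Doses: single 20 µM dose; Read-out: percent inhibition versus substrate-only and uninhibited controls; Reagent: 400 µM OMFP.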
Scp1 inh: inhibitors of human Scp-1 phosphatase; inhibition, % at 20 µM; 0.88% of 340,000 active; Recombinant Scp1, phosphopeptide, malachite green phosphate absorbance;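 active means inhibition above about 50% at 20 µM, limit read from the data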;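 further: plate controls were DMSO wells with enzyme for no effect and wells lacking enzyme for full effect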
Target sequence (Q9GZU7 76-261 limits assumed): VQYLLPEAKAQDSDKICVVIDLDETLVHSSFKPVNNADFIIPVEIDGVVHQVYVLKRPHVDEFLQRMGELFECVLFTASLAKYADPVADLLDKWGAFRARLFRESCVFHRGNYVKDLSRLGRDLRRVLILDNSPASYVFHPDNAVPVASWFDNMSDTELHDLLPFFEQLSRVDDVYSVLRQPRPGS
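Incubation: 45 min enzyme reaction at room temperature / System: truncated SCP-1 phosphatase (76-261aa) / Reagent: Phospho 17-mer peptide substrate / Buffer or medium: Acidic Tris acetate buffer with magnesium and detergent / Signal: absorbance at 630 nm / Doses: one concentration, 20 µM, with 1.0% DMSO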
Scp1 confirm: Scp-1 (human) inhibition, single-dose confirmed; shares compounds with Scp1 inh; recombinant SCP-1 catalytic domain, phosphate release, malachite green absorbance; inhibition, % at 20 µM; 61% of 2,500 active; AID 540281;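 further: plate controls were DMSO with enzyme for no effect and buffer wells lacking enzyme for full effect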
MG interference: counter-screen for Scp-1 inhibitors: colorimetric interference. shares compounds with Scp1 inh. Colorimetric interference counterscreen, malachite green absorbance 630 nm. apparent inhibition (interference), % at 20 µM. 2,500 tested, under 10 active. AID 540313;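 further: compounds added after enzyme reaction finished so only phosphate colour detection is probed; plate controls were DMSO wells with completed Scp-1 reaction for no effect and substrate wells lacking enzyme for full effect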
Scp1 DSF: binds human Scp-1, shifting its melting temperature | Recombinant SCP1, Sypro Orange thermal shift Tm | 25% of 1,500 active | thermal shift relative to vanadate control, % at 40 µM | AID 540329 | shares compounds with Scp1 inh;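 active means substances whose mean melting-temperature shift, as a percentage of the reference inhibitor's shift, reaches about 5.3%, limit read from the data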;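 further: 0% = Tm of DMSO wells and 100% = Tm with sodium orthovanadate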
Active calls of the source: *; · = no result given. This is a sample that favours compounds with a hit; in the whole collection about 2.4% have one here.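 How the source made its calls, unless noted: active means inhibition of at least 30% at 20 µM; inactive means the rest.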

SMILES | SUMO1-SIM PPI | STEP inh | DNMT1 block | NadD block | LMPTP inh | Scp1 inh | Scp1 confirm | MG interference | others
O=C(Nc1ccccc1)c1cnc(-c2ccccc2)nc1-c1ccccc1 | 1 | 0 | 1 | -7 | 0 | -10 | · | ·
Cc1cccc(C(=O)Nc2ccccc2C(=O)Nc2ccc(C(=O)O)cc2)c1 | 1 | 0 | -2 | -9 | -2 | -10 | · | ·
CC(=O)Nc1nnc(SCC(=O)Nc2ccc(N3CCOCC3)c(Cl)c2)s1 | -1 | 1 | -3 | 10 | 1 | 63* | -3 | -8
C=CCn1c(N)c(C(=O)OC(C)(C)C)c2nc3ccccc3nc21 | -2 | 3 | -3 | -4 | 0 | -3 | · | ·
O=C(Nc1ccc(S(=O)(=O)Nc2nccs2)cc1)c1nn(-c2ccccc2)ccc1=O | 10 | 7 | 43 | 19 | 48 | 75* | 71* | -16 | Scp1 DSF=6.8*
CCOC(=O)C1CCCN(C(=O)c2ccccc2SCCOC)C1 (centres undefined) | -2 | 0 | 1 | 1 | -2 | -4 | · | ·
Cc1noc(C)c1C(=O)Nc1nnc(-c2ccccc2)s1 | 2 | 6 | 0 | -3 | -1 | 67* | -24 | -22
Cc1ccc(C(=O)Nc2ccncc2)c(Cl)c1 | -4 | -1 | 0 | -6 | -2 | 5 | · | ·
COc1ccc(NC(=O)c2ccc3c(c2)CCN3S(=O)(=O)c2ccccc2)c(OC)c1 | 1 | -1 | -1 | -4 | 3 | 61* | -30 | -32
COc1ccc(C)cc1NC(=O)C(OC(=O)c1cnc(C)cn1)c1ccccc1 (centres undefined) | 1 | 0 | 0 | -10 | 0 | -8 | · | ·
COCCN(C(=O)CNC(=O)c1ccco1)C(C(=O)NC1CCCCC1)c1cccc(OC)c1 (centres undefined) | -2 | 2 | -5 | 3 | 0 | -2 | · | ·
COc1cc(/C=C/c2[nH]c(=O)[nH]c(=O)c2[N+](=O)[O-])ccc1OCCC(C)C | 15 | -1 | 13 | 2 | 2 | 63* | 71* | -10 | Scp1 DSF=2
CCOC(=O)CC1(C)OCC(C[N+]2(C)CCCCC2)O1 (centres undefined) | 9 | 1 | -1 | 10 | -1 | 93* | 93* | -5 | Scp1 DSF=-20
CC[n+]1ccccc1/C=C/Nc1ccccc1 | -6 | -3 | -5 | 7 | 0 | 5 | · | ·
CCOC(=O)N1CCC(N(CCN(C)C)C(=S)Nc2cccc(C)c2)CC1 | -1 | -4 | -7 | -1 | -9 | -3 | · | ·
COc1ccc(-c2ccc(CN3C(C)C(=O)N(Cc4cn(CCC5OCCO5)nn4)CCS3(=O)=O)cc2)cc1OC (centres undefined) | 2 | -3 | -3 | 5 | 1 | · | · | ·
Cc1csc(N/N=C/c2ccc([N+](=O)[O-])cc2)n1 | -27 | 1 | -8 | 3 | 2 | -9 | · | ·
COc1cc(S(=O)(=O)Nc2ccc(C)cc2)ccc1NC(=O)c1ccncc1 | 5 | -2 | -1 | -1 | -1 | 54* | -18 | -18
CCOC(=O)CC(=O)c1cc(OC)c(OC)c(OC)c1 | 1 | 5 | 0 | -2 | -1 | -4 | · | ·
CC(=O)Nc1ccc(-n2nnnc2SCC(=O)Nc2cccc(NC(=O)c3ccco3)c2)cc1 | 31 | 4 | -4 | 0 | 0 | 55* | 30* | -5 | Scp1 DSF=3
CC(C)[C@H](NS(=O)(=O)c1cccc(Cl)c1)C(=O)OCC(=O)NC(=O)CN1CCCC1=O | 6 | 18 | 38 | -3 | 9 | 57* | 42* | -12 | Scp1 DSF=-5
Cc1cccc(NC(=O)COC(=O)[C@@H]2CCCN2C(=O)c2cccs2)c1 | 4 | -3 | 2 | -5 | -2 | 0 | · | ·
CCCN(CCC)CCNC(=O)c1cc2c(=O)n(C)c3ccccc3c2n1C | 5 | 1 | 3 | 6 | 2 | 90* | -8 | -8
Cc1ccc(Cl)cc1NC(=O)CSc1sc2c(O)cc(=O)[nH]c2c1C#N | 6 | 6 | 15 | 4 | 11 | 56* | 62* | -7 | Scp1 DSF=16*
O=C(Nc1ccc(S(=O)(=O)NC2=NCCCCC2)cc1)c1cccc(S(=O)(=O)N2CCOCC2)c1 | 8 | -6 | 3 | 2 | 57* | 50* | -1 | -5
SMILES | SUMO1-SIM PPI | STEP inh | DNMT1 block | NadD block | LMPTP inh | Scp1 inh | Scp1 confirm | MG interference | others
CCCN(CC(=O)Nc1ccccc1C)C(=O)C1CC(=O)N(Cc2ccccc2)C1 (centres undefined) | 4 | 2 | 0 | -1 | -1 | 4 | -3 | -5
O=C(CN1C(=O)NC2(CCCCC2)C1=O)NCC(=O)Nc1ccc(F)c(F)c1 | 0 | -1 | 3 | -6 | -2 | -2 | -12 | -15
COC1CCCCC1Nc1cccc(SC)c1 (centres undefined) | -2 | 0 | -3 | 4 | 0 | 5 | · | ·
COc1ccc2sc(-c3ccc(SC)cc3)c(/C=C/c3ccc(OC)c(OC)c3)c2c1 | 3 | 2 | -4 | 8 | 2 | -3 | · | ·
CCN(CC)S(=O)(=O)c1ccc(C(=O)OCC(=O)NCc2ccco2)cc1 | 0 | 2 | 17 | 5 | 0 | 55* | 47* | -6 | Scp1 DSF=-8
CCCOc1ccc(-c2nnc(-c3cccs3)o2)cc1 | 18 | -2 | -4 | -9 | 1 | 67* | -12 | -19
Cc1c(C(=O)OCC[N+]2(C)CCCCC2)oc2ccccc12 | -3 | 1 | -5 | 16 | -1 | 89* | 4 | -19
O=C(CSc1nc2ccccc2[nH]1)N/N=C/c1ccncc1 | -13 | 2 | -1 | 7 | -1 | -6 | · | ·
O=c1c2cc3c(nc2[nH]c(=S)n1-c1ccccc1)CCCC3 | -32 | -1 | 9 | -4 | -2 | -7 | · | ·
COc1ccc(-c2noc(CCC(=O)N3CCN(c4ccccc4Br)CC3)n2)cc1 | -3 | 3 | -5 | -3 | 4 | 54* | -12 | -8
CCOc1ccccc1NC(=O)Cn1cnc2c(nnn2-c2cccc(OC)c2)c1=O | 22 | 8 | 3 | -5 | 0 | 71* | 58* | -16 | Scp1 DSF=-19
CC(NC(=O)CCNS(=O)(=O)c1ccccc1)c1ccccc1 (centres undefined) | -2 | -2 | 3 | 0 | -3 | 51* | -4 | -9
C/C(=N\Nc1ccc(C(F)(F)F)cn1)c1ccc(S(=O)(=O)NCc2ccco2)cc1 | -2 | 0 | 3 | 3 | -1 | 59* | -3 | -7

Screening data from PubChem BioAssay.
